STAT3 activator = activators of IL-6 induced STAT3 signaling; AID 871; activation (% of control), % at 5.6 µM; U3A cells, IL-6 STAT3-luciferase reporter, luminescence; 100% = signal with IL-6 EC80 alone; 190,000 tested, 0.91% active;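 active means activation above the screen-wide mean of compound activation plus 3 SD, cut at about 130% in these data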;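 further: 0% = background luminescence of wells with medium and substrate only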
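Material: human U3A cells carrying STAT3-luciferase construct. Measured by: reporter luminescence signal. Timing: compound 1 h, then IL-6 6 h at 37 °C.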
NF-kB expr up = raises NF-kB expression in human neuronal cells; NF-kB reporter expression; stronger effect = higher value; fold change at 12.5 µM; 190,000 tested, 1.6% active; AID 1239; in the data active means fold change above about 3.3
STAT1 blocker = reduces IFN-gamma driven STAT1 reporter signal | NIH 3T3 STAT1-luciferase reporter, luminescence | inhibition, % at 5.5 µM | 200,000 tested, 0.35% active;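 active means inhibition above a set limit, the mean inhibition across all tested compounds plus 3 SD, cut at about 34% in these data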;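 further: 0% = IFN-gamma with DMSO and 100% = IFN-gamma with 300 µM nifuroxazide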
STAT3 blocker = inhibitors of IL-6 induced STAT3 signaling. inhibition, % at 5.5 µM. 190,000 tested, 0.89% active. AID 862. U3A cells, IL-6 STAT3-luciferase reporter, luminescence; host cell line lacks STAT1;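 active means inhibition above the mean inhibition across all screened compounds plus 3 SD, cut at about 44% in these data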;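 further: 0% = DMSO only wells and 100% = 100 µM nifuroxazide control wells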
APP 5'UTR act = APP 5'UTR luciferase reporter activation | SH-SY5Y APP 5'UTR luciferase reporter, luminescence; zero percent = DMSO vehicle wells | activation, % at 2 µM | 190,000 tested, 1% active;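 active means activation above a set limit, based on mean plus 3 SD of controls, cut at about 140% in these data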
STAT1 activator = STAT1 signaling activation; NIH 3T3 STAT1-luciferase reporter, IFN-gamma, luminescence; 100% = IFN-gamma alone, no compound; activation (% of control), % at 5.5 µM; 200,000 tested, 2.6% active; AID 932;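 active means activation above the screen-wide mean activation plus 3 SD, cut at about 130% in these data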;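 further: raw ratio to IFN-gamma control signal so 100% means no change and 0% no light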
Numbers without * were called inactive; . = no result shown. Compounds with a hit are over-represented: about 4.9% of the library has one in this group of screens.

SMILES | STAT3 activator | NF-kB expr up | STAT1 blocker | STAT3 blocker | APP 5'UTR act | STAT1 activator
CC1CCN(Cc2nc(-c3ccccc3)no2)CC1 | 104 | 3.4* | -46 | -1 | 75 | 142*
CCC(=O)Nc1cccc(NC(=O)c2ccc(C)cc2Cl)c1 | 93 | 1.3 | -3 | 12 | 32 | 101
C/C(CC(=O)Nc1cc(C)cc(C)c1)=N\NC(=O)c1ccccn1 | 91 | 1.3 | -11 | 9 | 107 | 111
Nc1n[nH]c(N)c1N=Nc1ccc2c(c1)OCO2 | 99 | 1.8 | -34 | 3 | 1 | 132*
COc1ccc(CN=C2NN=C(c3ccc(Cl)cc3)CS2)cc1 | 107 | 2.8 | -49 | -7 | 8 | 144*
O=c1cc(-c2ccccc2)[nH]c2nc3ccccc3n12 | 73 | 4.8* | 6 | 36 | 116 | 94
CCN(CC)S(=O)(=O)c1ccc(NC(=O)COC(=O)c2ccc(-n3nc(C)cc3C)cc2)cc1 | 99 | 1.3 | -1 | 2 | -9 | 97
CCOC(=O)c1csc(NC(=O)c2ccccc2)n1 | 92 | 3.6* | -40 | 18 | 144* | 136*
COC(=O)c1cc2c(=O)n3ccccc3nc2n(C(C)C)c1=N | 136* | . | -4 | -39 | -7 | 104
Cc1nn(CC(=O)c2cccc(Cl)c2)c(C)c1[N+](=O)[O-] | 101 | 1.1 | -17 | 5 | -6 | 116
Cc1ccc(-n2nc(-c3ccc(N)cc3)cc2N)cc1 | 104 | 1.6 | 8 | -5 | 24 | 93
CC(C)(C)OC(=O)C(C)(C)O/N=C(\C(=O)O)c1csc(N)n1 | 104 | 1.2 | -5 | -4 | 3 | 103
O=C(C=C1SCCS1)/C=C/c1ccco1 | 77 | 5.9* | -16 | 30 | 158* | 114
COc1ccc2c(CCNC(=O)c3ccc([N+](=O)[O-])cc3)c[nH]c2c1 | 89 | 1.1 | -8 | 20 | 18 | 106
CCOc1ccccc1NC(=O)CSc1nccn1-c1ccccc1 | 107 | 0.82 | -4 | -1 | 5 | 103
CC(C)(C)c1csc(NC(=O)c2ccc(Cl)s2)n1 | 72 | 3.6* | -41 | 35 | 87 | 137*
COc1cc(S(=O)(=O)n2nnc3ccccc32)c(OC)cc1Cl | 86 | 1.4 | 35* | 18 | -5 | 80
Cn1c(C(=O)N(Cc2ccccc2)Cc2cccs2)cc2sccc21 | 99 | 1.1 | 3 | 5 | 3 | 98
Cn1c(SCc2ccc(F)cc2)nnc1-c1cccs1 | 96 | 2.2 | -45 | 5 | 121 | 140*
O=C(Nc1ccncc1)c1ccccc1-c1ccccc1 | 94 | 1 | 6 | 12 | -6 | 92
O=C(CSCc1ccco1)c1cccs1 | 104 | 1.9 | -27 | 2 | 170* | 124
O=C(/C=C/Sc1ccccc1)c1ccccc1 | 92 | 5.2* | -13 | 7 | 18 | 112
Cc1c(C(=O)Nc2nc3ccccc3[nH]2)oc2ccccc12 | 145* | 8.1* | -66 | -58 | 182* | 162*
N#C[C@H]1[C@H](c2ccccc2)[C@](C#N)(C(=O)c2ccccc2)[C@@H]2C=Cc3ccccc3N21 | 133* | 1.3 | 17 | -31 | 21 | 85
CC(C)c1ccc(OCC(=O)N2CCCCCC2)c(Br)c1 | 114 | 1.7 | -40 | -5 | 33 | 137*
O=C(c1cc(-c2ccccc2)on1)N1CCCC1 | 87 | 4.1* | -35 | 18 | 61 | 132*
CCOC(=O)CNC(=O)c1ccc(OCC(F)(F)F)cc1 | 99 | 0.96 | -20 | 8 | 5 | 117
CC(NC(=O)CCn1nc(-c2ccc(Cl)cc2)ccc1=O)c1ccccc1 (stereo unspecified) | 97 | 0.82 | 4 | 15 | 7 | 96
Cc1nn(Cc2ccccc2)c(Cl)c1/C=C/C(=O)OCC(=O)N(C)C1CCS(=O)(=O)C1 (stereo unspecified) | 94 | 1.3 | -4 | 8 | 7 | 105

Screening data as filed in PubChem.
